Experiments:
Cavia porcellus [1] = species on record: Cavia porcellus; test: Compound was tested for calcium channel agonistic activity, causing a 50% increase of the maximum contractile response on guinea pig left atrium.; assay type: functional, Cardiac atrium
How it was run: (§1)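 Guinea pig left atrium (GPLA) preparation exposed to increasing test compound concentrations. […] Number of experiments varies per compound. For weak responders, percent increase in contractile force recorded at individual concentrations.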

Cavia porcellus [2] = species on record: Cavia porcellus; test: Inhibition of carbachol-induced tonic contractile response in guinea pig ileal longitudinal smooth muscle; assay type: functional
How it was run: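 Guinea pig ileal longitudinal smooth muscle contracted by the muscarinic agonist carbachol (1.6 × 10⁻⁷ M). Slow, Ca²⁺-dependent tonic component measured. […] Reported ± SEM, n = 3.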

Cavia porcellus [3] = species on record: Cavia porcellus; test: Calcium channel agonist activity causing a 50% increase in maximum contractile response on guinea pig left atrium; No effect; assay type: functional, Cardiac atrium; how it was run: as §1
Cavia porcellus [4] = species on record: Cavia porcellus; test: Calcium channel agonist activity causing a 50% increase in maximum contractile response on guinea pig left atrium; 'c' means Weak agonist; assay type: functional, Cardiac atrium; how it was run: as §1
[5] = Cavia porcellus, Cardiac atrium

SMILES	EC50 (Cavia porcellus [1]; [5])	further results
CC1=NC(C)=C([N+](=O)[O-])C(c2cccnc2)/C1=C(\O)OC1CCCCC1 (configuration not stated)	2.76 µM	–
CC1=NC(C)=C([N+](=O)[O-])C(c2ccncc2)/C1=C(\O)OC1CCCCC1 (configuration not stated)	4.94 µM	–
CCO/C(O)=C1\C(C)=NC(C)=C([N+](=O)[O-])C1c1ccncc1 (configuration not stated)	6.46 µM	–
COCCO/C(O)=C1\C(C)=NC(C)=C([N+](=O)[O-])C1c1cccnc1 (configuration not stated)	49.4 µM	–
CC1=NC(C)=C([N+](=O)[O-])C(c2cccnc2)/C1=C(\O)OC(C)(C)C (configuration not stated)	14.6 µM	–
CO/C(O)=C1\C(C)=NC(C)=C([N+](=O)[O-])C1c1ccncc1 (configuration not stated)	48.5 µM	–
CC1=NC(C)=C([N+](=O)[O-])C(c2ccccn2)/C1=C(\O)OCC(C)C (configuration not stated)	9.1 µM	IC50 (Cavia porcellus [2]; Cavia porcellus): 2.61 µM
COCCO/C(O)=C1\C(C)=NC(C)=C([N+](=O)[O-])C1c1ccncc1 (configuration not stated)	37.7 µM	–
CC1=NC(C)=C([N+](=O)[O-])C(c2ccncc2)/C1=C(\O)OC1CCCC1 (configuration not stated)	4.25 µM	–
CC1=NC(C)=C([N+](=O)[O-])C(c2cccnc2)/C1=C(\O)OCC(C)C (configuration not stated)	1.74 µM	–
CC1=NC(C)=C([N+](=O)[O-])C(c2ccccn2)/C1=C(\O)OC(C)(C)C (configuration not stated)	1810 µM	IC50 (Cavia porcellus [2]; Cavia porcellus): 1.93 µM
COCCO/C(O)=C1\C(C)=NC(C)=C([N+](=O)[O-])C1c1ccccn1 (configuration not stated)	9.7 µM	IC50 (Cavia porcellus [2]; Cavia porcellus): 94.7 µM
CC1=NC(C)=C([N+](=O)[O-])C(c2ccncc2)/C1=C(\O)OCC(C)C (configuration not stated)	8.51 µM	–
CO/C(O)=C1\C(C)=NC(C)=C([N+](=O)[O-])C1c1ccccn1 (configuration not stated)	–	EC50 (Cavia porcellus [3]): Not Active; IC50 (Cavia porcellus [2]; Cavia porcellus): 212 µM
CC1=NC(C)=C([N+](=O)[O-])C(c2ccccn2)/C1=C(\O)OC1CCCC1 (configuration not stated)	19.8 µM	IC50 (Cavia porcellus [2]; Cavia porcellus): 0.45 µM
CCO/C(O)=C1\C(C)=NC(C)=C([N+](=O)[O-])C1c1cccnc1 (configuration not stated)	8.84 µM	–
CO/C(O)=C1\C(C)=NC(C)=C([N+](=O)[O-])C1c1cccnc1 (configuration not stated)	70 µM	–
CC1=NC(C)=C([N+](=O)[O-])C(c2cccnc2)/C1=C(\O)OC1CCCC1 (configuration not stated)	3.28 µM	–
CCO/C(O)=C1\C(C)=NC(C)=C([N+](=O)[O-])C1c1ccccn1 (configuration not stated)	22.8 µM	IC50 (Cavia porcellus [2]; Cavia porcellus): 5 µM
CC1=NC(C)=C([N+](=O)[O-])C(c2ccncc2)/C1=C(\O)OC(C)(C)C (configuration not stated)	2.82 µM	–
CC1=NC(C)=C([N+](=O)[O-])C(c2ccccn2)/C1=C(\O)OC1CCCCC1 (single isomer, unassigned; (+))	–	IC50 (Cavia porcellus [2]): 5.27 µM; EC50 (Cavia porcellus [1]): 8.45 µM
CC1=NC(C)=C([N+](=O)[O-])C(c2ccccn2)/C1=C(\O)OC1CCCCC1 (single isomer, unassigned; (-))	–	EC50 (Cavia porcellus [4]): Partial agonist; IC50 (Cavia porcellus [2]): 0.0748 µM
CC1=NC(C)=C([N+](=O)[O-])C(c2ccccn2)/C1=C(\O)OC1CCCCC1 (stereo in doubt; 14a)	–	IC50 (Cavia porcellus [2]): 0.842 µM; EC50 (Cavia porcellus [1]): 3.7 µM

Reference: ChEMBL document CHEMBL1131300, “Synthesis and calcium channel-modulating effects of alkyl (or cycloalkyl) 1,4-dihydro-2,6-dimethyl-3-nitro-4-pyridyl-5-pyridinecarboxylate racemates and enantiomers” (J Med Chem, 1998)
